The record followed here is ChEMBL document CHEMBL2150931, “Design, synthesis, and biological activity of a novel series of human sirtuin-2-selective inhibitors” (J Med Chem, 2012).

The source made the active and inactive calls. The rule behind the calls is not given here.

In experiment [1] the target is T1, NAD-dependent protein deacetylase sirtuin-2 (Homo sapiens) (UniProt Q8IXJ6).
T1 sequence (whole entry): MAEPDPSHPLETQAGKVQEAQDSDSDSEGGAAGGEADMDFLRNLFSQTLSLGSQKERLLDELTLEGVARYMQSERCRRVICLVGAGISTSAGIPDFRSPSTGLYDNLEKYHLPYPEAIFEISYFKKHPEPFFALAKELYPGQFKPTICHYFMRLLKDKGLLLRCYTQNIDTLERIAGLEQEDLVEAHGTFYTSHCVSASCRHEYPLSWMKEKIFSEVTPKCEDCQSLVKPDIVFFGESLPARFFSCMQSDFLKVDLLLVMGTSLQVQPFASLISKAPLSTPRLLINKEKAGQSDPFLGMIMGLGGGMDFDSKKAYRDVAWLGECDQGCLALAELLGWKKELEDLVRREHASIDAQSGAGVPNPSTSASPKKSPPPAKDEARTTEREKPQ
The conditions noted are these: HCT-116, 10 uM.

Experiment [2] has as its target T2, NAD-dependent protein deacetylase sirtuin-1 (Homo sapiens, UniProt Q96EB6).
T2 sequence (Q96EB6 whole entry): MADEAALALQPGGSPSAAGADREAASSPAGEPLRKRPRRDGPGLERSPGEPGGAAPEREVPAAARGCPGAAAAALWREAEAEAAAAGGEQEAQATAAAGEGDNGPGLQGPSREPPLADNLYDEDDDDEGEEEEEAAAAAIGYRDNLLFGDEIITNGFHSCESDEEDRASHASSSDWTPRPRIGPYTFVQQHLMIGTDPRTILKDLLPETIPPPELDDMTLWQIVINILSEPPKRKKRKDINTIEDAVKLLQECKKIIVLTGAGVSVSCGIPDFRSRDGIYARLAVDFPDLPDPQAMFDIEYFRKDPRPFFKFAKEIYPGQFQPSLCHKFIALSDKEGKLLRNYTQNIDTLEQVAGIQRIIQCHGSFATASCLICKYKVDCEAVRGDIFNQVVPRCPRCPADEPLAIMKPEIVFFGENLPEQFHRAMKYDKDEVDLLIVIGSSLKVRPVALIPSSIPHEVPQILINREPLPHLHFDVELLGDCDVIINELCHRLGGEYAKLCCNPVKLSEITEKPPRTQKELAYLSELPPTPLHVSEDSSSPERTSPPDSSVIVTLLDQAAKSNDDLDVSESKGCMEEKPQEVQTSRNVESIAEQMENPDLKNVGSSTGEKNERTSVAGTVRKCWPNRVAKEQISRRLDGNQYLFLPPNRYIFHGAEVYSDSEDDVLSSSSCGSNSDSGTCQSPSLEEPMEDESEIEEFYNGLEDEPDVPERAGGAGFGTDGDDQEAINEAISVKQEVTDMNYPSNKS
The experiment is described as follows: Inhibition of human recombinant SIRT1 using Fluor de Lys-SIRT as substrate incubated for 60 mins prior to substrate addition measured after 60 mins by fluorimetric analysis. The gist of the method:
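Human recombinant SIRT1 run the same way: 60 min at 37 °C with 1 mM NAD⁺ and serial compound dilutions, then 25 μM Fluor de Lys-SIRT substrate for 60 min. Stopped with nicotinamide-containing Developer II and read 45 min later at ex 360/em 460 nm. IC₅₀ from logit regression of % inhibition vs control; means of ≥3 experiments.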

Experiment [3] has as its target T3, NAD-dependent protein deacetylase sirtuin-3, mitochondrial (Homo sapiens, UniProt Q9NTG7).
T3 sequence (Q9NTG7 whole entry): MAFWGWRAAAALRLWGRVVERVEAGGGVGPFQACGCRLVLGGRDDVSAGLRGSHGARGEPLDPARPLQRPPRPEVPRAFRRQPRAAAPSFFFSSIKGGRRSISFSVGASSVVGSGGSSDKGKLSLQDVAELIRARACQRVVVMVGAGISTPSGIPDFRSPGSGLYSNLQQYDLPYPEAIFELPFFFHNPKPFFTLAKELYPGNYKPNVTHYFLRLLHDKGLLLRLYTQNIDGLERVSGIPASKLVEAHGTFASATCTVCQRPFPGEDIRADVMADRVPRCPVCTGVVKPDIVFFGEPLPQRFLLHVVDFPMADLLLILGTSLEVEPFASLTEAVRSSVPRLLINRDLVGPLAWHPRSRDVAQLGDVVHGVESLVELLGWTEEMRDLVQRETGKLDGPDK
Put plainly: Inhibition of human recombinant SIRT3 using Fluor de Lys-SIRT as substrate incubated for 60 mins prior to substrate addition measured after 60 mins by fluorimetric analysis.

The target of experiment [4] is T4, NAD-dependent protein deacetylase sirtuin-2 (Homo sapiens, UniProt Q8IXJ6).
T4 sequence (Q8IXJ6 whole entry): T1 sequence (whole entry)
The experiment is described as follows: Inhibition of human recombinant SIRT2 using Fluor de Lys-SIRT as substrate incubated for 60 mins prior to substrate addition measured after 60 mins by fluorimetric analysis. Summed up: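 Human recombinant SIRT2 preincubated with 1 mM NAD⁺ and serial compound dilutions for 60 min at 37 °C, then 25 μM Fluor de Lys-SIRT substrate added. Reaction stopped at 60 min with Developer II containing nicotinamide. Fluorescence read 45 min later at ex 360/em 460 nm. % inhibition taken against control wells. IC₅₀ obtained by regression of log[Inh] vs logit % inhibition; means of ≥3 experiments.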

The target in experiment [5] is T5, NAD-dependent protein deacetylase sirtuin-1 (Homo sapiens) (UniProt Q96EB6).
T5 sequence (whole entry): T2 sequence (Q96EB6 whole entry)
The conditions noted are these: HCT-116, 10 uM.

Experiment [6] has as its target T5, NAD-dependent protein deacetylase sirtuin-1 (Homo sapiens). The experiment is described as follows: Inhibition of human recombinant SIRT1 using Fluor de Lys-SIRT as substrate at 100 uM incubated for 60 mins prior to substrate addition measured after 60 mins by fluorimetric analysis. Summed up: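 Single-point SIRT1 test at 100 μM compound. Human recombinant enzyme with 1 mM NAD⁺ at 37 °C for 60 min, then 25 μM Fluor de Lys-SIRT substrate for 60 min. Stopped with nicotinamide developer; fluorescence read at 360/460 nm after 45 min. Inhibition expressed as % relative to uninhibited control wells.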

Consider `N#C/C(=C\c1ccc(-c2cc(Cl)ccc2Cl)o1)C(=O)Nc1cccc2ncccc12`, for which the inhibition result in experiment [1] is “Active”. In experiment [2], the IC50 came out at 30 µM.

In the case of `NC(=O)c1ccccc1Nc1cccc(OCCc2cccc(F)c2)c1`, the IC50 is above 100 µM in experiment [2], above 300 µM in experiment [3] and 0.57 µM in experiment [4].

Regarding `NC(=O)C1CCCc2c1[nH]c1ccc(Cl)cc21` (stereo unspecified), the inhibition result in experiment [5] is “Active”.

Turning to `NC(=O)c1ccccc1Nc1ccc(OCc2ccccc2)cc1`, the IC50 in experiment [2] was above 100 µM; in experiment [4] it was 33 µM. The inhibition in experiment [6] is 13%.

Consider `NC(=O)c1ccccc1Nc1cccc(OCCc2ccc(Br)cc2)c1`, for which the IC50 in experiment [2] was above 100 µM; in experiment [4], 1.2 µM.

Consider `NC(=O)c1ccccc1Nc1cccc(OCCc2cccc(Br)c2)c1`, for which the figures for the IC50 in experiment [2] and in experiment [4] were above 100 µM and 3.4 µM, respectively.

For the molecule `NC(=O)c1ccccc1Oc1ccccc1`, the IC50 in experiment [2] and in experiment [4] was above 100 µM throughout.

`O=C(O)c1ccccc1Nc1ccccc1` [FENAMIC ACID]: the IC50 in experiment [2] was 68 µM; in experiment [4], above 100 µM.

As to `NC(=O)c1ccccc1Nc1cccc(OCCCc2ccccc2)c1`, the IC50 in experiment [2] was above 300 µM; in experiment [4] it was 4.3 µM.

As to `CN(C(=O)c1cccc(Nc2ccccc2C(N)=O)c1)c1ccccc1`, the IC50 in experiment [2] and in experiment [4] was above 100 µM each time.
